Sampled rows, rich in hits. Any-hit rate of the full collection: about 1.6%.
LEDGF integ inh = blocks HIV-1 LEDGF/p75-dependent DNA integration. inhibition, % at 3.7 µM. TR-FRET IN-LEDGF/p75 DNA integration, Eu/Cy5. AID 743269. 370,000 compounds, 0.64% hits;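 active = inhibition above the screen-wide mean plus 3 SD, cut at about 13% in these data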;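 also: signal is the Cy5 over europium emission ratio at 671 and 618 nm; 0% = plate median of compound wells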
MBD2 inh = blocks human MBD2 binding to methylated DNA; TR-FRET, MBD2 binding to methylated oligonucleotide; inhibition, % at 4.4 µM; 370,000 compounds, 0.31% hits; AID 686964; in the data active = inhibition above about 13%
TDP2 absorb = blocks human TDP2 phosphodiesterase activity | O95551 | 370,000 compounds, 0.34% hits | AID 720702 | inhibition, % at 12.8 µM | recombinant TDP2, T5PNP hydrolysis, p-nitrophenol absorbance 415 nm;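 active = inhibition above the mean of all tested compounds plus 3 SD, set per campaign, cut at about 25% in these data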;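 also: 0% = DMSO with enzyme and 100% = buffer with substrate but no TDP2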
Target sequence (O95551 whole entry, looked up): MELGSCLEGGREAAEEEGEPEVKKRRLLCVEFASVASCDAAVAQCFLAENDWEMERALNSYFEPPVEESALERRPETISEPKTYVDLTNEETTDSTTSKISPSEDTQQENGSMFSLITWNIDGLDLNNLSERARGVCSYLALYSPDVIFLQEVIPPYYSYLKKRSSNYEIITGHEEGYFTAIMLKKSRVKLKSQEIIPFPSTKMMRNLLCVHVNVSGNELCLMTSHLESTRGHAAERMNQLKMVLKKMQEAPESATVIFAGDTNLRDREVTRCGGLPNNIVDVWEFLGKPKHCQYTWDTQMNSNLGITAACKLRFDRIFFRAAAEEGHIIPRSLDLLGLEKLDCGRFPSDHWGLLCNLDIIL
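System: recombinant human TDP2 / Amount: 120 nM TDP2 per well / Also added: 5 mM T5PNP chromogenic substrate / Doses: 12.8 µM single point, 1% DMSO / Incubation: 2 h at 37 °C / Detection: p-Nitrophenol epi absorbance / Evaluation: % inhibition relative to enzyme-containing and enzyme-free wells / Repeats: singlicate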
UHRF1 MBD2 ctr = blocks human UHRF1 binding to methylated DNA | 370,000 compounds, 0.75% hits | Q96T88 | AID 687016 | inhibition, % at 4.4 µM | UHRF1 binding to methylated oligo, TR-FRET; in the data active = inhibition above about 21%;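 also: UHRF1 SRA domain binding a hemimethylated CpG hairpin DNA probe; 0% = median of test compound wells and 100% = reference inhibitor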
Active calls of the source: *; ! = a repeat was not active.

SMILES	LEDGF integ inh	MBD2 inh	TDP2 absorb	UHRF1 MBD2 ctr
COC(=O)[C@]12C[C@H](CC(=O)NCc3cccc4ccccc34)C(=O)N(CCc3ccc(OC)c(OC)c3)C1=C[C@H](C(C)C)O[C@@H]2C1CC1	-0.1	5.2	-8.5	-2.3
CC(C)Oc1cccc(-c2n[nH]c(=S)n2N=Cc2ccc(OCc3ccccc3)cc2)c1	-0.7	2.6	10.2	-1.4
O=C1c2ccccc2C(=O)c2[nH]c(=O)[nH]c21	2.9	-12.0	38.0*	-4.7
O=C(CC1CCCC1)N1CC[C@H]2[C@H](CCCN2Cc2ccccc2)C1	5.7	-0.4	-0.2	0.8
CC1CCN(CCc2nc3cc(NC(=O)COc4ccccc4)ccc3n2C)CC1	-3.2	12.2	3.8	25.7*
COC(=O)CCCn1cc(CN2CC(N3CCN(C)CC3)CS2(=O)=O)nn1 (stereo not drawn)	5.0	8.1	-3.2	24.1*
O=C(COCc1ccccc1)NC1CCCCN(Cc2cccc(Cl)c2)C1=O (stereo not drawn)	3.8	-1.3	-4.8	-0.7
O=S(=O)(NN=C(c1ccccc1)c1ccccc1)c1ccccc1	-3.9	3.9	4.8	-0.1
CCOc1ccc(C(=O)Nc2ccc3c(c2)OCO3)cc1OCC	3.5	10.0	5.4	24.7*
CC1CN(S(=O)(=O)c2cccc(C(=O)NCc3ccccn3)c2)CC(C)O1 (stereo not drawn)	0.9	2.6	2.7	28.3*
Cc1ccc(S(=O)(=O)n2ccc(-c3c(-c4ccccc4)noc3C)n2)cc1	4.1	4.0	0.4	0.0
C[C@H](O)[C@@H]1CN2CCc3c([nH]c4c(-c5ccccc5)cccc34)[C@@H]2C[C@@H]1N(C)CC1CCCCC1	-2.7	-2.8	2.8	5.0
NC(Cc1c[nH]c2ccccc12)C(=O)NCc1ccccc1 (stereo not drawn)	7.0	-2.3	-3.2	25.0*
COC(=O)[C@]12C[C@H](CC(=O)NCc3cccc(C(F)(F)F)c3)C(=O)N(Cc3ccc(Cl)cc3Cl)C1=C[C@H](C(C)C)O[C@@H]2C1CC1	1.8	-2.8	10.1	-1.8
O=C(N[C@H]1CC[C@H](CCNS(=O)(=O)c2ccc(Cl)cc2)O[C@@H]1CO)c1cccc(F)c1	5.2	11.7	-13.2	23.0*
COc1cc(/C=C2/SC(=O)NC2=O)ccc1Oc1ccc([N+](=O)[O-])cc1[N+](=O)[O-]	2.4	0.0	12.5	-3.7
O=C(c1cccc(NS(=O)(=O)c2cccc(F)c2)c1)N1CCCC1	-3.8	4.2	13.9	21.2*
Cc1ccc(SCCNC(=O)/C=C/c2ccccc2Cl)cc1	-2.7	7.8	-19.9	27.4*
Cc1c(C(=O)NCCN2CCOCC2)oc2ccccc12	5.4	-3.5	0.1	2.7
C/C(=N\NC(=O)c1sccc1-n1cccc1)c1cccs1	-7.0	2.0	-2.3	40.6*
Nc1[nH]c(C(=O)c2ccccc2)c(-c2ccc3ccccc3c2)c1C(=O)NCc1ccc(-c2ccccc2)cc1	-2.4	0.1	7.1	-4.2
O=C(c1ccco1)[C@@H]1[C@@H]2C(=O)N(c3ccccc3)C(=O)[C@@H]2C2c3ccccc3C=CN21 (stereo partly drawn)	12.4	-6.5	43.1*	-4.6
Cc1ccc(S(=O)(=O)Nc2ccccc2NS(=O)(=O)c2ccc(C)cc2)cc1	2.5	-1.6	-0.7	-0.9
CCOC(=O)c1sc2nc(C)cc(C)c2c1N	-2.1	-4.9	-4.7	-1.9
Cc1ccc(S(=O)(=O)N2CCC(C(=O)OCC(=O)NCCc3ccccc3)CC2)cc1C	-0.2	-6.1	7.2	39.9*
SMILES	LEDGF integ inh	MBD2 inh	TDP2 absorb	UHRF1 MBD2 ctr
CCc1ccc(NC(=O)c2cccc(NC3=NC4CS(=O)(=O)CC4S3)c2)cc1 (stereo not drawn)	0.1	-0.8	0.0	26.6*
CC(C)NC(=O)NC1CCN(CC(=O)Nc2ccc3c(c2)OCCO3)CC1	-3.7	1.0	4.8	5.7
CCOC(=O)C1C(c2cccc(F)c2)NC(=S)NC1(O)C(F)(F)F (stereo not drawn)	-0.4	0.6	1.3	28.9*
CC(=O)C1C(c2ccc(C)cc2)c2c(n[nH]c2C)CC1(C)O (stereo not drawn)	1.6	7.2	4.2	22.8*
O=C1[C@H]2[C@@H](c3ccccc3)N[C@]3(CCCN(Cc4ccc(F)cc4)C3=O)[C@H]2C(=O)N1Cc1ccccc1	-0.1	10.0	-2.5	23.4*
COC(=O)C1C(c2ccc(OC)c(OC)c2)NC(c2ccc(OC)c(OC)c2)C(C(=O)OC)S1(=O)=O (stereo not drawn)	10.4	7.7	0.3	22.8*
Cc1ccccc1SC1CCN(C(=O)C2CCC(=O)N(C3CC3)C2)CC1 (stereo not drawn)	-7.5	-7.8	-5.7	-2.8
Cc1cccc(CCNC(=O)Cn2ncc3c2-c2cc(C)ccc2OC3)c1	-2.5	2.2	-2.8	-0.2
CN(C)S(=O)(=O)c1cccc(C(=O)N/N=C\c2ccccc2[N+](=O)[O-])c1	-0.4	7.1	0.6	-3.0
CC(C)CNc1ccc2c(c1)OC[C@@H](CC(C)C)NS2(=O)=O	-0.1	1.2	-1.6	-1.1
COc1cccc(N(CC(=O)NCCSc2ccc(Cl)cc2)S(C)(=O)=O)c1	4.9	9.7	22.2	27.1*
CCN(CC)C(=O)C1=C(C)N(Cc2ccc(OC)cc2)C(=O)C(CC(=O)NCCN2CCOCC2)C1 (stereo not drawn)	4.2	8.9	-8.4	21.7*
CCN(CC)c1ccc(C(=S)N2CCN(c3ccccc3)CC2)cc1	-0.1	6.6	15.6	21.0*
COC(=O)c1ccc(=O)n(CC(=O)c2ccc(Cl)cc2)c1	0.8	3.2	2.3	26.8*
COc1ccc(OC)c(NC(=O)C2(C)CCN2C(=O)CC2CC2)c1 (stereo not drawn)	2.7	1.1	8.0	28.2*
Cc1c(NC(=O)/C(C#N)=C/c2ccc(-c3ccc(Cl)cc3)o2)c(=O)n(-c2ccccc2)n1C	0.0	7.5	12.6	21.7*
O=S(=O)(c1ccc2nc(Nc3ccccc3)ccc2c1)N1CCCCC1	-1.6	11.4	-3.2	23.4*
O=S(=O)(c1ccc2nc(N3CCN(c4ccc(F)cc4)CC3)ccc2c1)N1CCCCC1	4.6	12.1	-3.4	24.5*
COC(=O)c1cc2c(c3c4cc(C)ccc4n(S(=O)(=O)c4ccc(OC)cc4)c13)C(=O)N(Cc1ccccc1)C2	-3.6	-1.6	-4.6	-1.3
CCC(C)NS(=O)(=O)c1ccc(OCC(=O)NCc2ccco2)cc1 (stereo not drawn)	1.6	-1.4	10.7	24.9*
O=C(CCc1ccccc1)N[C@H]1[C@H](O)CCC[C@]12C(=O)N(Cc1ccccc1)c1ccccc12	0.7	2.1	4.6	2.8
O=[N+]([O-])c1cccc2c1ccc1ncccc12	-2.3	-1.8	-1.6	49.0*
CC(C)CNS(=O)(=O)c1ccc(OCC(=O)NCc2ccco2)cc1	-2.1	0.3	2.5	-1.3
Cc1ccccc1N/C(SCc1ccc(Cl)cc1)=C(/C#N)C(=O)NCc1ccco1	3.3	6.0	-1.0	21.6*
O=C1C2C3C=CC(CC3)C2C(=O)N1c1nccs1 (stereo not drawn)	-0.3	6.0	-4.6	20.8*
O=C(Cn1nc(C(F)(F)F)cc1C1CC1)NCc1ccccc1F	5.0	-3.0	5.1	21.3*
S=C(Nc1ccc(Cl)cc1)NN1CCOCC1	-0.3	9.8	6.4	30.4*

From PubChem BioAssay
